About 630 (0.29%) of roughly 220,000 compounds were called active.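 Rule for the calls: active = activation above its plate's cutoff, the mean activation of the plate's test wells plus 3 SD (cut at about 12% in these data); inactive = the rest.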 The full list was thinned out, with actives kept by preference.
What follows are compounds tested against Mucolipin-3 (Homo sapiens) (UniProt Q8TDD5) (assay: activators of mucolipin-3 cation channel – cell-based, HEK293 TRPML3-YFP, Fluo-8 calcium fluorescence, 3 µM, primary screen (AID 1448;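 note: 0% = DMSO only wells and 100% = carbachol wells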)). Conditions: at 3 µM, stronger effect = higher value, 100% = the carbachol control signal.
Sequence of Mucolipin-3 (Homo sapiens) (Q8TDD5 whole entry, looked up): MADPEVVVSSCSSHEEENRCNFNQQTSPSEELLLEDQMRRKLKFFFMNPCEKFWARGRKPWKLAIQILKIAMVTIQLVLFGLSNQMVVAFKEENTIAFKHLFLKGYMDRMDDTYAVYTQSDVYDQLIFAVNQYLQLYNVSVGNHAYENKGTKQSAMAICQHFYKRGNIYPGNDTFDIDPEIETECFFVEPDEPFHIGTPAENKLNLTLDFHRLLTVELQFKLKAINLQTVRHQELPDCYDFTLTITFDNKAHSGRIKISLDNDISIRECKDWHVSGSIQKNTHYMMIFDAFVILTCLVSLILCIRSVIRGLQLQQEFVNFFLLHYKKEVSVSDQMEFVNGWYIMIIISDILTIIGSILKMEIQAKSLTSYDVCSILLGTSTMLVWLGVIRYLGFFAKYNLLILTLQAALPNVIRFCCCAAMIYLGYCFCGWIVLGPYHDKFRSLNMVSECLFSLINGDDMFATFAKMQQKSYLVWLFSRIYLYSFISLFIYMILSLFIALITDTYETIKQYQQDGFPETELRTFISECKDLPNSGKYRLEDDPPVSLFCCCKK
In short: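 Test system: TRPML3-YFP stable HEK293 cells. Doses: single point at 3 µM. Incubation: dye loading 1 h 37 °C then 30 min ambient, 125 s read. Signal: Fluo-8 calcium dye fluorescence, ex 470-495, em 515-575 nm. Measure: percent activation from peak-to-basal fluorescence ratio, scaled between DMSO and carbachol.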
In the case of `Cc1cccc(C)c1N1CCN(S(=O)(=O)N2CCCCC2)CC1`, the activation was 57.5% (active). In the case of `Cc1cccc(CSc2ccc(-c3cccs3)nn2)c1`, the activation was 0.19% (inactive). In the case of `COc1ccc(N(Cc2ccccc2)S(=O)(=O)c2cccc(C(=O)O)c2)cc1`, the activation was 0.34% (inactive). With `CCC(C(=O)OCC(=O)Nc1ccc(C(=O)Nc2ccc(OC)cc2)cc1)c1ccccc1` (centres undefined) the activation was 1.2% (inactive). `CCCCC(=O)NNC(=S)NC(=O)C(c1ccccc1)c1ccccc1` was tested, and the activation was 74.5% (active). For `CCOC(=O)N1CCN(C(=O)CN(c2ccc(C)c(C)c2)S(=O)(=O)c2ccccc2)CC1`, the activation was 0.07% (inactive). With `CCN(CC)S(=O)(=O)c1cc([N+](=O)[O-])ccc1N=Nc1c(O)n(C)c2ccccc12` the activation was 0.98% (inactive). For `O=S(=O)(N1CCCCC1)N1CCNCC1`, the activation was 0.7% (inactive). In the case of `CCOC(=O)CC1C(=O)NCCN1c1nc2c(C)cccn2c(=O)c1/C=C1\SC(=S)N(C(C)CC)C1=O` (centres undefined), the activation was 11.9% (active). For `Cc1ccc(N2C(=O)C3CC3C2=O)cc1` (centres undefined), the activation was 0.72% (inactive). `CC1(C)CCCC2=C1CC1C(=O)N(c3ccccc3)C(=O)C1C2` (centres undefined) was tested, and the activation was 22.9% (active). In the case of `CCOc1cc(/C=C2/C(=N)N3OC(C)=CC3=NC2=O)ccc1OC`, the activation was 0.9% (inactive). In the case of `CCN(CC)c1ccc(C(=O)c2cnc(/N=C/N(C)C)s2)cc1`, the activation was -0.38% (inactive). In the case of `C[C@@H](NC(=O)OC(C)(C)C)c1nnc(S(=O)(=O)Cc2ccccc2)o1`, the activation was 1.12% (inactive). For `O=C(NCc1cccnc1)C(=O)Nc1nc(-c2ccccc2)cs1`, the activation was 0.51% (inactive). `CCc1c(C)nc2c(-c3ccccc3)c(C)nn2c1Nc1ccc(NC(C)=O)cc1` was tested, and the activation was -0.72% (inactive). With `CCN1/C(=C\c2ccc3ccccc3[n+]2CC)Sc2cc(C)ccc21` the activation was 16.6% (active). With `CCN(CC)S(=O)(=O)c1ccc(C)c(NC(=O)COc2ccc(Br)cc2Cl)c1` the activation was 0.13% (inactive). In the case of `CCN1CCN(CCNC(=O)c2ccc(/C=C3/Sc4ccccc4N(Cc4cccc(C)c4)C3=O)cc2)CC1`, the activation was 1.89% (inactive). In the case of `Cc1ccccc1-n1nc(C)c2c1N=C1C(Cl)=CC(Cl)=CN1C2c1ccc(C(=O)O)cc1` (centres undefined), the activation was 0.62% (inactive). With `CCCCN(CCCC)CC(O)Cn1c2ccccc2c(=O)c2ccccc21` (centres undefined) the activation was 0.31% (inactive). In the case of `COc1ccc(Br)cc1CN(C)CC(=O)Nc1cc(Cl)cc(Cl)c1`, the activation was 0.63% (inactive). `CC1=CC2=NC(=O)/C(=C/c3coc4ccccc4c3=O)C(=N)N2O1` was tested, and the activation was 18.6% (active). `CN(C)CCNC(CC(=O)Nc1ccc(Cl)c(Cl)c1)C(=O)O` (centres undefined) was tested, and the activation was -0.13% (inactive). In the case of `Cn1c(SCC(=O)c2ccc(F)cc2)nnc1-c1ccccn1`, the activation was -0.33% (inactive). `COCCNc1nc2nonc2nc1N1CCCC1c1nccs1` (centres undefined) was tested, and the activation was 0.19% (inactive). For `c1ccc2c(CSCc3nc4ccccc4[nH]3)cccc2c1`, the activation was 0.61% (inactive). With `COCCNC(=S)N1CCN(C)CC1` the activation was 0.99% (inactive). With `COc1ccc(N2C(=O)c3cccc4cccc(c34)C2=O)nn1` the activation was -0.51% (inactive). With `CC1=NN(Cc2ccccc2)C(=O)/C1=C/c1ccc(N(C)C)cc1` the activation was -2.14% (inactive). For `CCN(C(=O)Cc1nc(N)n[nH]1)C1(C(=O)Nc2ccccc2)CCCCC1`, the activation was -0.28% (inactive). In the case of `Cc1cc(NC(=O)CCC(=O)N(CC(=O)NCC2CCCO2)c2ccccc2C)no1` (centres undefined), the activation was -0.47% (inactive). In the case of `Cc1nn(CC(=O)Nc2ccc3c(c2)OCO3)c(C)c1[N+](=O)[O-]`, the activation was -0.67% (inactive). With `Cc1[nH]c2c(C(=O)N3CCCC(CCC(=O)NCc4ccccc4F)C3)cccc2c1C` (centres undefined) the activation was -0.04% (inactive). `CC(C)C(=O)Nc1cccc(NC(=S)NC(=O)C(c2ccccc2)c2ccccc2)c1` was tested, and the activation was 1.07% (inactive). With `CN(Cc1cc2cc(F)ccc2[nH]1)Cc1nc(-c2cnccn2)no1` the activation was 0.76% (inactive). In the case of `CC(C)CN(CC(C)C)CC(O)CN(c1ccccc1)S(=O)(=O)c1ccccc1[N+](=O)[O-]` (centres undefined), the activation was -1.13% (inactive). `Cc1nn(C)cc1N1C(=O)c2cccc3c(N)ccc(c23)C1=O` was tested, and the activation was 16.9% (active). `Cc1ccc(C2=N/C(=C\c3ccc(OS(=O)(=O)c4ccc(C)cc4)cc3)C(=O)O2)cc1` was tested, and the activation was 0.55% (inactive). In the case of `COc1cc(OC)cc(C(=O)N[C@H](C(=O)OCC(=O)NC(C)c2ccccc2)C(C)C)c1` (some centres undefined), the activation was 17.2% (active). For `O=S(=O)(c1cccc2nonc12)N1CCN(c2cccc(Cl)c2)CC1`, the activation was 0.52% (inactive). With `Cc1cc2c(cc1C)N(C(=O)CN1C(=O)c3ccccc3C1=O)C(C)(C)c1ssc(=S)c1-2` the activation was 81.4% (active). For `COc1ccc(N(CCC#N)S(=O)(=O)c2ccc(Cl)cc2)cc1`, the activation was 11.9% (active). With `COc1ccc(N2C(=O)/C(=C\c3ccco3)N=C2SCC(N)=O)cc1Cl` the activation was 0.09% (inactive). For `NNC(=O)c1cccc(COCC(F)(F)C(F)F)c1`, the activation was 0.05% (inactive). In the case of `Cn1cccc1/C=N/NC(=O)c1ccc(OC(F)(F)C(F)F)cc1`, the activation was 0.29% (inactive). For `CCOc1ccc(Br)cc1S(=O)(=O)Nc1ccc(C(=O)OC(C)C(=O)N(C)c2ccccc2)cc1` (centres undefined), the activation was 0.82% (inactive). For `CN(C)c1ccc(/C=C2\NC(=S)N(Cc3ccccc3)C2=O)cc1`, the activation was 19.5% (active). With `COc1ccc(C[C@H]2CN3C(=NC[C@H]3C)N2CCNC(=O)CCC2CCCCC2)cc1` the activation was 0.4% (inactive). In the case of `O=C(Nc1ccccc1N1CCOCC1)c1csc2c1CCCC2`, the activation was -1.45% (inactive). In the case of `O=S(=O)(Nc1ccccc1N1CCOCC1)c1ccc(Cl)s1`, the activation was 98.9% (active). In the case of `O=C(CCc1ccccc1)Nc1ncc([N+](=O)[O-])s1`, the activation was 8.03% (inactive). In the case of `O=C(CN1CCN(C(=S)NC2CCCC2)CC1)Nc1ccc(Oc2ccccc2)cc1`, the activation was 3.02% (inactive). For `Cc1ccccc1C(=O)NNC(=O)CN1C(=O)c2ccccc2C1=O`, the activation was 1.17% (inactive). `O=S(=O)(c1ccc(NC(=S)NN=C(C2CC2)C2CC2)cc1)N1CCOCC1` was tested, and the activation was 0.74% (inactive). In the case of `CCn1c(CSc2ncccn2)nnc1SCC(=O)N1c2ccccc2CC1C` (centres undefined), the activation was -0.71% (inactive). With `COc1cc(NC(=O)c2ccccc2NS(=O)(=O)c2ccc(Cl)s2)cc(OC)c1` the activation was 12.1% (active). In the case of `COc1cccc(NC(=O)CN2CCN(c3nc(-c4cccc(OC)c4)cs3)CC2)c1`, the activation was 0.54% (inactive). With `COc1cc2nc(CN(C)Cc3ccc(F)cc3)[nH]c(=O)c2cc1OC` the activation was 0.67% (inactive). For `COc1ccc(S(=O)(=O)N2CCOCC2)c(C)c1C`, the activation was 0.66% (inactive). With `COC(=O)CCC(=O)N1CCCC(CO)(Cc2ccccc2)C1` (centres undefined) the activation was 0.26% (inactive). For `CC1=CC(C)(C)N(C(=O)CSc2nnc(-c3ccccc3)o2)c2ccc(C)cc21`, the activation was 23.2% (active). With `CC(C)CNC(=O)C(=O)Nc1ccc(N(C)C)cc1` the activation was 1.3% (inactive). For `C=CCNC(=O)COC(=O)CNC(=O)c1cc(Cl)cc([N+](=O)[O-])c1`, the activation was 0.51% (inactive). With `NS(=O)(=O)c1ccc(NC(=O)COC(=O)c2ccc(Cl)nc2)cc1` the activation was 0.29% (inactive). For `COc1cc(OC)c(-n2c(C)cc(C=O)c2C)cc1Cl`, the activation was -0.32% (inactive). In the case of `CN1CCN(/N=C/c2ccc(-c3ccc([N+](=O)[O-])cc3)o2)CC1`, the activation was 4.1% (inactive). `COc1ccc(NS(=O)(=O)c2ccc(Oc3c(C#N)cccc3C#N)cc2)cc1` was tested, and the activation was 4.31% (inactive). `COc1cccc2c(=O)n(CC(=O)N3CCCCCC3)ccc12` was tested, and the activation was 0.82% (inactive). In the case of `O=C1/C(=C/c2cccs2)SC(=S)N1C1CCS(=O)(=O)C1` (centres undefined), the activation was 0.54% (inactive). For `N#C/C(=C/c1ccc(-c2ccccc2[N+](=O)[O-])o1)C(=O)NCCN1CCCCC1`, the activation was -0.32% (inactive). In the case of `COc1ccccc1Cn1c(C)nnc1-c1cnn(C)c1N`, the activation was -0.66% (inactive). `Cc1nc(COc2cccc(Cl)c2)sc1C(=O)/C=C/N(C)C` was tested, and the activation was -0.16% (inactive). With `O=C(O)CCC(=O)Nc1nc2ccc([N+](=O)[O-])cc2s1` the activation was 0.5% (inactive). For `COCCCNC(=S)NC(=O)c1ccccc1`, the activation was 0.01% (inactive). For `Cc1ccc(C(=O)N2CCN(S(=O)(=O)N3CCOCC3)CC2)cc1`, the activation was 0.24% (inactive). For `CCn1c(SCC(=O)Nc2nccs2)nnc1-c1ccco1`, the activation was 0.4% (inactive). In the case of `Cc1ccc2c(c1)-c1c(ssc1=S)C(C)(C)N2C(=O)CN1C(=O)c2ccccc2C1=O`, the activation was -0.04% (inactive). With `Cn1ccc(NC(=O)Nc2ccc(Cl)cc2)n1` the activation was 1.03% (inactive). `Oc1ccc2ccc3cccc[n+]3c2c1` was tested, and the activation was 14.6% (active). In the case of `Nc1c(C(=O)c2cccs2)sc2nsc(SCCN3CCCCC3)c12`, the activation was 23.1% (active). In the case of `c1csc(-c2nnc(COc3ccc4c(c3)OCO4)o2)c1`, the activation was 0.41% (inactive). `CCCCCCCCCCOC(=O)C[N+](C)(C)CC1CCCCC1O` (centres undefined) was tested, and the activation was -0.99% (inactive). `CC1=C(C)CC2C(=O)N(c3cccc4ccccc34)C(=O)C2C1` (centres undefined) was tested, and the activation was 0.86% (inactive). `Cc1ccc(F)cc1NC(=O)N1CCCN(c2ccc(C(F)(F)F)cn2)CC1` was tested, and the activation was 2.2% (inactive). `COCCNc1cc(NCCOC)c([N+](=O)[O-])cc1[N+](=O)[O-]` was tested, and the activation was 0.69% (inactive). For `COc1cc(/C=N/Nc2nc3ccccc3s2)ccc1O`, the activation was -0.85% (inactive). For `O=C(NCCN1C(=O)S/C(=C\c2cccnc2)C1=O)c1ccc(S(=O)(=O)N2CCCC2)cc1`, the activation was -0.11% (inactive). For `CC(CC(=O)C1C(C)C=CCC1(C)C)NNC(N)=O` (centres undefined), the activation was 0.6% (inactive). In the case of `O=C(Nc1ccc(S(=O)(=O)Nc2nccs2)cc1)c1cc(-c2ccncc2)nc2ccccc12`, the activation was 0.93% (inactive). In the case of `CC(C)CCC(C)NC(=O)c1ccc2nccnc2c1` (centres undefined), the activation was -0.61% (inactive). `C/C(=N\Nc1nc(N2CCOCC2)nc(N2CCOCC2)n1)c1ccc([N+](=O)[O-])cc1` was tested, and the activation was 0.78% (inactive). In the case of `COc1ccc(Cl)cc1N(CC(=O)N/N=C/c1ccc(OCC(N)=O)cc1)S(C)(=O)=O`, the activation was 0.86% (inactive). `COc1ccc(C(=O)NC(=S)NNC(=O)CCc2ccccc2)cc1` was tested, and the activation was 2.05% (inactive).

Source: PubChem BioAssay AID1448 (The Scripps Research Institute Molecular Screening Center, 2008)
